A selection: hits, their analogues and other compounds. The true share with any hit is near 5.7%.
CSC inhib: blocks cancer stem cells | cancer stem cell-like cells viability, luminescence | inhibition, % at 7.5 µM | 300,000 tested, 1.1% active; in the data active means inhibition above about 75%; tested in HMLE shEcad cells
Calb FLC: C. albicans growth modulation with fluconazole; growth inhibition, % (concentration not given with the values); C. albicans CaCi-2 (fluconazole-resistant clinical isolate) + fluconazole, Alamar Blue growth, 48 h; AID 1979; 300,000 tested, 0.57% active;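 active means growth inhibition above about 58% in most replicates, limit read from the data, passing the limit was not always enough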;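 further: all wells also contain fluconazole at 8 µg/ml as a sub-toxic cotreatment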
Mdm2 MdmX PPI: inhibitors of human Mdm2/MdmX interaction; AID 485346; 330,000 tested, 3% active; O15151+Q00987; SaOS-2 split-luciferase Mdm2/MdmX complementation, luminescence; inhibition, % at 8 µM;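 active means inhibition of at least 50% at 8 µM in the primary screen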
Target sequence (O15151 whole entry, looked up): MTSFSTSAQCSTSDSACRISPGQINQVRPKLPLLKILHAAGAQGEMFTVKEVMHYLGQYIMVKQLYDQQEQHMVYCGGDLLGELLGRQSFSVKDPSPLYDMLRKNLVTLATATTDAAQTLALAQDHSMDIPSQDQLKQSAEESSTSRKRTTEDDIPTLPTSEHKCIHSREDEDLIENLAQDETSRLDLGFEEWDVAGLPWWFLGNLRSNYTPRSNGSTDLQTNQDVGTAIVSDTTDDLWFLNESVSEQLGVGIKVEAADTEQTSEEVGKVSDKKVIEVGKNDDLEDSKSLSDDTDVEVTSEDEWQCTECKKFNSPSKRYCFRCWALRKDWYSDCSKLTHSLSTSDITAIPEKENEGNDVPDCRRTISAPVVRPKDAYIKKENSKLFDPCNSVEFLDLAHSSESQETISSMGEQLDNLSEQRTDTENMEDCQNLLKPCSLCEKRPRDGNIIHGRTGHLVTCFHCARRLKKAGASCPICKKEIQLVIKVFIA
Target sequence (Q00987 whole entry, looked up): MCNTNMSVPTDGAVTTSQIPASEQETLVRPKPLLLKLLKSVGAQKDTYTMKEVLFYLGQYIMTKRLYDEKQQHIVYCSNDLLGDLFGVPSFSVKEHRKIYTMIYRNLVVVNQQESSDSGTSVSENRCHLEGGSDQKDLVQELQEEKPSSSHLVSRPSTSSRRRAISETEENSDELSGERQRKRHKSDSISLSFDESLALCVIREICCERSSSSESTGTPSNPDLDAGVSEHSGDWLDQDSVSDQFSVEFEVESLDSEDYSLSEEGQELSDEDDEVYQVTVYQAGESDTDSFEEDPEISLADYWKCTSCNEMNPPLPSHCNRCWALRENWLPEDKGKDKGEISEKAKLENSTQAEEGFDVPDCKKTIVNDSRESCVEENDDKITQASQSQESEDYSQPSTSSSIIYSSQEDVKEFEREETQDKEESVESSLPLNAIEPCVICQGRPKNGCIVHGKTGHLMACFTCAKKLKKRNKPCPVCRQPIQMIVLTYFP
T cruzi repl: T. cruzi replication inhibition; T. cruzi beta-gal in NIH3T3, luminescence, 90 h; inhibition, % (concentration not given with the values); 300,000 tested, 1.4% active; AID 1885;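 active means mean inhibition across valid replicates above about 55%, limit read from the data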;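 further: signal also drops with host cell toxicity which is not excluded here; higher percent means less beta-gal luminescence so fewer parasites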
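System: NIH/3T3 fibroblasts plus reporter T. cruzi. Medium: DMEM plus 2% FBS. Probe or stimulus: 5000 reporter trypomastigotes per well. Compound: single 50 nL compound addition per well in DMSO. Incubation: co-culture of at least 90 h after 3 h attachment. Detection: GalScreen β-gal luminescence, detergent lysis, 60 min. Evaluation: parasite load inhibition, %.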
SKKanGAS inh: blocks kanamycin growth of S. pyogenes SKKanGAS strain. inhibition, % at 7.5 µM. BacTiter-Glo, 6 h. AID 1662. 300,000 tested, 1.3% active;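 active means mean replicate score, as percent of positive control median, at least 50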;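 further: strain carries kanamycin resistance gene driven by streptokinase promoter and grows in 40 µg/ml kanamycin; loss of luminescence reflects streptokinase promoter inhibition or plain growth inhibition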
Beta apoptosis: blocks beta cell apoptosis; INS-1E cytokine-induced death, ATP luminescence, 48 h; percent of positive-control rescue, neutral wells zero; protection from apoptosis, % (no concentration beside the values); 300,000 tested, 0.8% active; AID 435005;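 active means Every replicate reaches about 75%, or at least half do and their mean reaches it too, limit read from the data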;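 further: higher means more ATP so stronger rescue from cytokine killing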
Mdm2 MdmX conf: human Mdm2/MdmX binding inhibition, confirmed; inhibition, % at 8 µM; 10,000 tested, 55% active; shares compounds with Mdm2 MdmX PPI; luminescent assay; AID 489028; in the data active means inhibition above about 40%
FLuc counter: counter-screen for Mdm2/MdmX inhibitors: full-length luciferase; shares compounds with Mdm2 MdmX PPI; SaOS-2 full-length luciferase counterscreen, luminescence; inhibition, % at 8 µM; 6,200 tested, 77% active; AID 504607;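 active means mean inhibition at 8 µM reaching about 37%, which flags the compound as non-specific, limit read from the data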;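 further: p53-null SaOS-2 cells with luciferase driven by a doxycycline-inducible promoter; compound on cells about two nights before reading with doxycycline added after day one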
Hits are given with their value; ! = a repeat was not active.

`Cc1cc(S(=O)(=O)/N=C(\N)c2ccc(C(N)=O)cc2)cc(C)c1F` gave CSC inhib inactive, Calb FLC inactive, Mdm2 MdmX PPI inactive, T cruzi repl inactive, SKKanGAS inh inactive and Beta apoptosis inactive.
O=C(c1ccco1)N1CCN(C(=S)Nc2ccccc2C(F)(F)F)CC1 was read as CSC inhib inactive, Calb FLC inactive, Mdm2 MdmX PPI inactive, T cruzi repl inactive, SKKanGAS inh inactive and Beta apoptosis inactive.
O=C(NCC(=O)N1CC=C(c2ccccc2)CC1)c1ccc(F)cc1 was read as CSC inhib inactive, Mdm2 MdmX PPI inactive and Beta apoptosis inactive.
For Cc1sc2ncn(CC(=O)NCC(=O)N3CCN(c4ccccc4F)CC3)c(=O)c2c1C the results were CSC inhib inactive, Calb FLC inactive, Mdm2 MdmX PPI inactive, T cruzi repl inactive, SKKanGAS inh inactive and Beta apoptosis inactive.
Screening COc1ccccc1N1CCN(C(=O)COc2ccc(C)cc2Br)CC1 returned CSC inhib inactive, Calb FLC inactive, Mdm2 MdmX PPI inactive, T cruzi repl inactive, SKKanGAS inh inactive and Beta apoptosis inactive.
For COc1ccccc1-n1c(-c2ccccc2)c[n+]2c1CCc1ccccc1-2 the results were CSC inhib inactive, Calb FLC inconclusive, Mdm2 MdmX PPI 61, T cruzi repl 76!, SKKanGAS inh inactive, Beta apoptosis 101, Mdm2 MdmX conf 48! and FLuc counter 52!.
Screening CNCC[C@@H](Oc1ccc(C(F)(F)F)cc1)c1ccccc1 returned CSC inhib inactive, Mdm2 MdmX PPI 50.4, Beta apoptosis inactive and Mdm2 MdmX conf inactive.
For CCN1CCN(c2ccc(S(=O)(=O)N3CCCCC3)cc2NC(=O)COc2ccc(Cl)c(C)c2)CC1 the results were CSC inhib inactive, Calb FLC inactive, Mdm2 MdmX PPI inactive, T cruzi repl inactive, SKKanGAS inh inactive and Beta apoptosis inactive.
`CC(=O)Nc1ccc(NC2CCCCC2NS(=O)(=O)c2ccccc2)cc1` (stereo not drawn) gave CSC inhib inactive, Calb FLC inactive, Mdm2 MdmX PPI inactive, T cruzi repl inactive, SKKanGAS inh inactive and Beta apoptosis inactive.
Screening CC1=CC(C)(C)Nc2ccc(OC(=O)C(C)N3C(=O)c4ccccc4C3=O)cc21 (stereo not drawn) returned CSC inhib inactive, Calb FLC inactive, Mdm2 MdmX PPI 56.5, T cruzi repl inactive, SKKanGAS inh inactive, Beta apoptosis inactive and Mdm2 MdmX conf inactive.
Cc1ccccc1N(C(=O)CS(=O)CC(=O)Nc1ccc(F)cc1)C(C)C(=O)NC(C)(C)C (stereo not drawn) was read as CSC inhib inactive, Calb FLC inactive, Mdm2 MdmX PPI inactive, T cruzi repl inactive, SKKanGAS inh inactive and Beta apoptosis inactive.
Cc1cccc(Oc2nc(-c3ccncc3)nc3ccccc23)c1 was read as CSC inhib inactive, Calb FLC inactive, Mdm2 MdmX PPI inactive, T cruzi repl inactive and SKKanGAS inh inconclusive.
For COC(=O)c1cc2sccc2n1CC(=O)N1CCCc2ccccc21 the results were CSC inhib inactive, Calb FLC inactive, Mdm2 MdmX PPI 52, T cruzi repl inactive, SKKanGAS inh inactive, Beta apoptosis inactive, Mdm2 MdmX conf 41 and FLuc counter 51.
CCOC(=O)c1ccc(Oc2cc(C)nc(SC)n2)cc1 was read as CSC inhib inactive, Calb FLC inactive, Mdm2 MdmX PPI 56, T cruzi repl inactive, SKKanGAS inh inactive, Beta apoptosis inactive, Mdm2 MdmX conf 58 and FLuc counter 49.
`Cc1ncc(CO)c(/C=N/Nc2ccc(C(F)(F)F)cn2)c1O` gave CSC inhib 89, Calb FLC inactive, Mdm2 MdmX PPI 75, T cruzi repl inactive, SKKanGAS inh inactive, Beta apoptosis 116, Mdm2 MdmX conf 72 and FLuc counter inactive.

Bioassay records (PubChem BioAssay)
